# Redox H2O2 prof – compounds producing H2O2 with reducing agent – biochemical, NIH compound library profiling, artefact control for MLSCN library redox annotation, primary screen; DTT-dependent redox cycling H2O2, phenol red/HRP absorbance; 100% = 100 µM peroxide control, 0% = buffer; activation, % at 10 µM; 200,000 compounds, 0.03% hits; AID 878, 2007;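 active means activation of at least 50% relative to the plate's high and low controls in the primary single-dose screen; inactive means activation below 50%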;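 further: compound incubated with DTT at 0.8 mM final as the reducing agent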
# Diaph act CS – compounds boosting diaphorase resazurin reduction – biochemical, uHTS, resorufin fluorescence, counter-screen for diaphorase-coupled primary assays, primary screen; Diaphorase/resazurin coupled assay, 16 min; hits give high values; 1 = vehicle wells, 0 = NADH-free wells; 190,000 compounds, 0.005% hits; activation factor at 20 µM; AID 1229, 2008;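 active means diaphorase activity raised at least twofold by the compound at 20 µM; inactive means activation factor below 2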
#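 Material: bacterial diaphorase enzyme (C. kluyveri); amount: enzyme 0.07 U/mL final; reagent: NADH substrate 0.114 mM plus resazurin dye 0.1 mM, final; doses: single compound dose of 20 µM, 1% DMSO final; timing: 16 min enzyme reaction, ambient temperature; measured by: fluorescence of resorufin, 544 nm excitation, 590 nm emission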
# L major viab – Leishmania major promastigote growth inhibition, primary screen. inhibition, % at 10 µM. 200,000 compounds, 9% hits. Leishmania major promastigotes, resazurin fluorescence viability. AID 1063, 2008;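 further: promastigotes grown with compound for 44 hours at 28 °C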
# Diaphorase inh – diaphorase inhibitors and chemical oxidizers, primary screen, counter-screen for diaphorase-coupled primary assays, biochemical, uHTS, resorufin fluorescence. diaphorase resazurin-to-resorufin fluorescence, NADH, 16 min; bacterial (C. kluyveri) enzyme, not human. inhibition, % at 20 µM. 190,000 compounds, 0.69% hits. AID 1217, 2008;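 active means primary screen inhibition at 20 µM above a set limit, cut at about 50% in these data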;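 further: plate controls were DMSO with full reaction for no effect and wells lacking NADH for full effect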
#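 Detection: fluorescence of resorufin formed from resazurin, Ex 544/Em 590 nm; test system: Clostridium kluyveri diaphorase enzyme; amount: 0.14 U/mL diaphorase, enzyme working solution; times: 16-min room-temperature incubation before reading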
# PfGluPho inh – PfG6PD enzyme inhibitors, primary screen, biochemical, fluorescence intensity, uHTS | PfGluPho enzyme, NADPH resazurin-diaphorase fluorescence | inhibition, % at 20 µM | 350,000 compounds, 0.78% hits;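 active means inhibition reaching at least a set limit at 20 µM in the primary screen, cut at about 59% in these data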;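 further: 0% = DMSO wells with substrate and 100% = DMSO wells lacking glucose-6-phosphate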
# G6PDH counter – L. mesenteroides G6PDH inhibitors, counter-screen for G6PDH-coupled screening assays, biochemical, Leuconostoc mesenteroides enzyme | glucose-6-phosphate dehydrogenase [Leuconostoc mesenteroides] | Purified L. mesenteroides G6PDH, diaphorase/resazurin coupled fluorescence, 45 min | inhibition, % at 5 µM | 200,000 compounds, 0.12% hits | AID 1020, 2008
# PfGluPho conf – PfG6PD inhibitors, hit retest, confirmation, biochemical, fluorescence intensity, single concentration | 2,400 compounds, 34% hits | AID 504753, 2011 | shares compounds with PfGluPho inh | inhibition, % at 20 µM | recombinant PfGluPho, NADPH-diaphorase-resazurin fluorescence;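 active means inhibition of at least 50% at 20 µM in any single replicate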;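 further: 0% = DMSO with substrate and 100% = DMSO lacking glucose-6-phosphate substrate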
# Diaph ctr 10uM – diaphorase inhibitors and chemical oxidizers, confirmation, counter-screen for P. falciparum G6PD inhibitor project, biochemical, fluorescence intensity, 10 µM NADPH. AID 504862, 2011. shares compounds with PfGluPho inh. diaphorase-coupled resazurin reduction, NADPH 10 uM. inhibition, % at 20 µM. 820 compounds, 39% hits;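 active means average inhibition reaching 50% or more with the compound at 20 µM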;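 further: resorufin red fluorescence formed as diaphorase reduces resazurin using NADPH; 0% = DMSO with enzyme and 100% = DMSO without enzyme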
# Diaphorase 30uM – diaphorase inhibitors and chemical oxidizers, confirmation, counter-screen for P. falciparum G6PD inhibitor project, biochemical, fluorescence intensity, 30 µM NADPH; shares compounds with PfGluPho inh; inhibition, % at 20 µM; Diaphorase/resazurin coupled assay, resorufin fluorescence; 820 compounds, 29% hits;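 active means inhibition averaging 50% or more, tested at 20 µM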;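 further: 0% = DMSO with enzyme and 100% = DMSO wells lacking diaphorase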
# An asterisk follows results filed as active; . = no result shown. The entries come from a sample that favours hits as a whole. Unless noted, no stated cut-off is given here; in the data, active means inhibition above about 50%; inactive means the rest.
SMILES,Redox H2O2 prof,Diaph act CS,L major viab,Diaphorase inh,PfGluPho inh,G6PDH counter,PfGluPho conf,Diaph ctr 10uM,Diaphorase 30uM
O=[N+]([O-])c1cccc(-c2nc3ccc([N+](=O)[O-])cc3[nH]2)c1,-0.1,1.1,13.2,-6.0,107.8*,3.7,72.5*,60.5*,59.1*
CCOC(=O)N1CCN(C(=O)c2cccc(S(=O)(=O)Nc3ccccc3Cl)c2)CC1,.,.,.,.,-4.8,.,.,.,.
O=C(NCc1ccncc1)C(=O)N/N=C/c1ccccn1,-0.4,0.5,-5.7,46.9,1.5,22.8,.,.,.
NS(=O)(=O)c1ccc(NC(=O)CCCCC(=O)Nc2ccc(S(N)(=O)=O)cc2)cc1,.,.,.,.,5.8,.,.,.,.
CC(C)(C)c1ccc(N=C2SCC(=O)N2Cc2cccs2)cc1,.,.,.,.,64.1*,.,-19.7,.,.
S=C(NNC(=S)Nc1ccc(Cl)cc1)NNc1ccccc1,.,.,.,.,72.9*,.,25.5,.,.
Cc1ccc2nc(SC(C)C(=O)NC3CCCc4ccccc43)[nH]c2c1 (stereo not given),0.0,0.9,1.8,14.6,75.7*,-8.0,44.1,.,.
O=c1c2ccccc2sn1-c1cccc(Cl)c1,.,.,.,.,127.8*,.,104.1*,-10.7,3.1
CC(C)CNC(=O)C(=O)NNC(=O)c1ccco1,-0.8,0.9,-6.6,11.2,-2.1,8.9,.,.,.
Cc1nn(-c2ccccc2)c(Cl)c1/C=N/O,0.4,1,-7.5,3.9,-1.3,-4.1,.,.,.
O=c1c2cccc(Cl)c2nc2n1Cc1ccccc1-2,.,.,.,.,77.7*,.,42.7,.,.
CC1Cc2ccccc2N1CC(=O)Nc1cc(S(=O)(=O)N2CCOCC2)ccc1Cl (stereo not given),.,.,.,.,0.3,.,.,.,.
COCC(C)NC(=O)c1ccc2c(c1)S(=O)(=O)c1ccccc1C2=O (stereo not given),.,.,.,.,6.2,.,.,.,.
O=S(=O)(Nc1ccccc1N1CCCCC1)c1ccc(Cl)s1,1.5,0.8,15.5,18.1,86.4*,5.7,22.4,.,.
CCc1ccc(/C=N/NC(=O)c2cc(-c3ccccc3OC)nc3ccccc23)s1,0.1,0.8,49.5,17.7,15.1,5.0,.,.,.
COc1ccc(/C=C/C(=O)c2cc(Br)ccc2O)cc1OC,0.3,0.8,28.7,23.1,0.0,-0.1,.,.,.
CN(C)S(=O)(=O)NCC1CCCN(Cc2ccc(-c3ccccc3)cc2)C1 (stereo not given),.,.,.,.,3.0,.,.,.,.
COc1cc(NCCCn2cnc3c(OCc4ccccc4)ncnc32)cc(OC)c1OC,.,.,.,.,80.2*,.,67.3*,-14.2,-22.8
Cc1ccccc1N(C(=O)c1snc(C(N)=O)c1N)C(C(=O)NC1CCCCC1)c1ccc(O)cc1 (stereo not given),.,.,.,.,-5.8,.,.,.,.
COc1c2ccoc2c(OCC=C(C)C)c2oc(=O)ccc12,0.3,0.7,4.8,27.5,67.8*,25.9,54.2*,17.8,29.3
O=C(O)CCC(=O)Nc1nnc(C(F)(F)F)s1,3.4,0.8,-0.8,16.9,3.2,3.9,.,.,.
Cn1c(CSc2nc3ccccc3n2C)nc2ccccc21,1.9,1,4.3,-2.5,78.0*,1.3,45.0,.,.
CCNc1cc(S(=O)(=O)C(F)(F)F)ccc1N,-0.2,0.9,-0.3,9.8,71.7*,3.9,41.8,.,.
O=[N+]([O-])c1ccc2nc(-c3ccc(Cl)cc3)[nH]c2c1,0.0,1,7.4,0.4,106.7*,2.5,45.7,.,.
